Measurements reported in ChEMBL document CHEMBL3992561, “Synthesis of 1,3,5-trisubstituted pyrazolines as potential antimalarial and antimicrobial agents” (Bioorg Med Chem, 2017).
pIC50: −log10 of the molar value. In brackets after ≈: the same amount, converted by molar mass.

Columns and labels:
[1] = system: Candida albicans; test: Antifungal activity against Candida albicans MTCC 227 after 48 hrs by broth microdilution method; assay type: functional; settings: MTCC 227, 48 h
In short: (§1)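 Fungi grown in Sabouraud liquid medium, inoculum 0.5–2.5 x 10^3 CFU/ml. Broth microdilution per NCCLS using twofold serial dilutions in sterile water from DMSO solutions. Incubated at 35°C for 48 h. MIC (µg/ml) was the lowest concentration with no visible growth by eye. Fluconazole as positive control. Mean ± SD of three replicates.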

[2] = system: Aspergillus niger; test: Antifungal activity against Aspergillus niger MTCC 8189 after 48 hrs by broth microdilution method; assay type: functional; settings: MTCC 8189, 48 h; in short: as §1
[3] = system: Escherichia coli; test: Antibacterial activity against Escherichia coli MTCC 51 after 24 hrs by broth microdilution method; assay type: functional; settings: MTCC 51, 24 h
In short: (§2)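 Broth microdilution per NCCLS in Mueller-Hinton broth, inoculum 5 x 10^5 CFU/ml. Compounds dissolved in DMSO, twofold serial dilutions made in sterile distilled water. Incubated at 35°C for 24 h. MIC (µg/ml) taken as the lowest concentration with no visible turbidity by unaided eye. Ciprofloxacin as positive control. Three replicates, mean ± SD.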

[4] = system: Pseudomonas aeruginosa; test: Antibacterial activity against Pseudomonas aeruginosa MTCC 741 after 24 hrs by broth microdilution method; assay type: functional; settings: MTCC 741, 24 h; in short: as §2
[5] = Selectivity index, ratio of IC50 for human HepG2 cells to IC50 for chloroquine-resistant Plasmodium falciparum RKL-9 schizont infected in RBC; assay type: toxicity; settings: read-out: Ratio IC50
In short: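 HepG2 in RPMI 1640 with 10% FCS, 5 x 10^2 cells/well, serial dilutions (DMSO stocks) added after 1 h; 7 days at 37°C, 5% CO2; MTT 4 h, formazan in ethanol, absorbance 570 nm; IC50 by non-linear regression, one experiment in duplicate. Index = HepG2 IC50 / RKL-9 antiplasmodial IC50.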

[6] = system: HepG2; test: Cytotoxicity against human HepG2 cells assessed as reduction in cell viability after 7 days by MTT assay; assay type: cell-based; settings: HepG2, 168 h
In short: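 HepG2 cells maintained in RPMI 1640 with 10% FCS. Seeded at 5 x 10^2 cells per well and pre-incubated 1 h at 37°C, 5% CO2. Serial dilutions from DMSO stocks added, with medium and DMSO solvent controls. Cells incubated seven days, then MTT (5 mg/ml) added for 4 h. Formazan dissolved in ethanol, A570 read. IC50 by non-linear regression of % growth against log concentration.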

[7] = system: Bacillus subtilis; test: Antibacterial activity against Bacillus subtilis MTCC 121 after 24 hrs by broth microdilution method; assay type: functional; settings: MTCC 121, 24 h; in short: as §2
[8] = system: Staphylococcus aureus; test: Antibacterial activity against Staphylococcus aureus MTCC 3160 after 24 hrs by broth microdilution method; assay type: functional; settings: MTCC 3160, 24 h; in short: as §2
[9] = Inhibition of beta-hematin formation assessed as reduction in acetate buffer-initiated hemozoin formation after 18 hrs by spectrophotometric method relative to control; parameters: concentration or dose not given beside the values; settings: concentration not given here
In short: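 Colorimetric β-hematin assay after Ncokazi and Egan. Haemin chloride in DMSO, with compounds at 0.12–5 molar equivalents to haemin and DMSO as control. Reaction started with acetate buffer pH 5.0 and run 18 h at 37°C. Pellet then washed with DMSO to remove unreacted haematin. % inhibition computed from test versus control absorbance. Duplicate determinations.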

[10] = system: Plasmodium falciparum; test: Antimalarial activity against chloroquine-sensitive Plasmodium falciparum MRC-2 schizont infected in RBC measured after 24 to 30 hrs hrs by giemsa staining based light microscopic method; assay type: functional
In short: (§3)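 Asynchronous cultures synchronised to rings with 5% aqueous sorbitol, other stages removed by centrifugation; parasitemia about 1% in fresh washed RBCs. Compounds dissolved in DMSO, diluted in RPMI-1640, tested at several concentrations in triplicate; drug-free wells as control. Incubation 37°C in CO2 for 24-30 h until schizont maturation; methanol-fixed Giemsa smears counted under oil immersion; % inhibition, IC50 by probit; n=2.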

[11] = system: Plasmodium falciparum; test: Antimalarial activity against chloroquine-resistant Plasmodium falciparum RKL-9 schizont infected in RBC measured after 24 to 30 hrs hrs by giemsa staining based light microscopic method; assay type: functional; in short: as §3

Row | Compound | MIC [1] | MIC [2] | MIC [3] | MIC [4] | selectivity ratio [5] | pIC50 [6] | MIC [7] | MIC [8] | inhibition [9] | pIC50 [10] | pIC50 [11]
1 | COc1ccc(C2CC(c3ccc(O)cc3)=NN2C(=O)c2cccnc2)cc1C (stereo unspecified) | 50 µg/mL (≈ 129 µM) | 25 µg/mL (≈ 64.5 µM) | 12.5 µg/mL (≈ 32.3 µM) | 6.5 µg/mL (≈ 16.8 µM) | 57.5 | 4.35 | 25 µg/mL (≈ 64.5 µM) | 25 µg/mL (≈ 64.5 µM) | 66% | 7.20 | 6.11
2 | CC(C)c1ccc(C2CC(c3ccc(O)cc3)=NN2C(=O)c2cccnc2)cc1 (stereo unspecified) | 12.5 µg/mL (≈ 32.4 µM) | 25 µg/mL (≈ 64.9 µM) | 3.25 µg/mL (≈ 8.43 µM) | 12.5 µg/mL (≈ 32.4 µM) | 83.3 | 4.41 | 50 µg/mL (≈ 130 µM) | 12.5 µg/mL (≈ 32.4 µM) | 48% | 7.47 | 6.33
3 | O=C(O)c1cn(C2CC2)c2cc(N3CCNCC3)c(F)cc2c1=O [CIPROFLOXACIN] |  |  | 12.5 µg/mL (≈ 37.7 µM) |  |  | 4.57 | 25 µg/mL (≈ 75.4 µM) |  |  |  | 6.40
4 | CCc1ccccc1C1CC(c2ccc(O)cc2)=NN1C(=O)c1cccnc1 (stereo unspecified) | 100 µg/mL (≈ 269 µM) | 50 µg/mL (≈ 135 µM) | 12.5 µg/mL (≈ 33.7 µM) | 25 µg/mL (≈ 67.3 µM) | 75.1 | 4.45 | 50 µg/mL (≈ 135 µM) | 50 µg/mL (≈ 135 µM) | 53% | 7.09 | 6.33
5 | COc1ccc(C2CC(c3ccc(O)cc3)=NN2C(=O)c2cccnc2)cc1 (stereo unspecified) | 50 µg/mL (≈ 134 µM) | 12.5 µg/mL (≈ 33.5 µM) | 25 µg/mL (≈ 67 µM) | 25 µg/mL (≈ 67 µM) | 76.3 | 4.37 | 75 µg/mL (≈ 201 µM) | 50 µg/mL (≈ 134 µM) | 54% | 7.23 | 6.25
6 | O=C(c1cccnc1)N1N=C(c2ccc(O)cc2)CC1c1ccccc1Cl (stereo unspecified) | 6.5 µg/mL (≈ 17.2 µM) | 3.25 µg/mL (≈ 8.6 µM) | 50 µg/mL (≈ 132 µM) | 3.25 µg/mL (≈ 8.6 µM) | 20.5 | 4.32 | 12.5 µg/mL (≈ 33.1 µM) | 75 µg/mL (≈ 199 µM) | 31% | 6.62 | 5.63
7 | O=C(c1cccnc1)N1N=C(c2ccc(O)cc2)CC1c1ccc(OCc2ccccc2)cc1 (stereo unspecified) | 3.25 µg/mL (≈ 7.23 µM) | 12.5 µg/mL (≈ 27.8 µM) | 25 µg/mL (≈ 55.6 µM) | 12.5 µg/mL (≈ 27.8 µM) | 4.48 | 4.94 | 50 µg/mL (≈ 111 µM) | 50 µg/mL (≈ 111 µM) | < 5% | 6.67 | 5.59
8 | CC(C)Oc1ccc(C2CC(c3ccc(O)cc3)=NN2C(=O)c2cccnc2)cc1 (stereo unspecified) | 6.5 µg/mL (≈ 16.2 µM) | 12.5 µg/mL (≈ 31.1 µM) | 6.5 µg/mL (≈ 16.2 µM) | 50 µg/mL (≈ 125 µM) | 139 | 4.34 | 75 µg/mL (≈ 187 µM) | 50 µg/mL (≈ 125 µM) | 78% | 7.42 | 6.47
9 | Cc1cc(C)c(C2CC(c3ccc(O)cc3)=NN2C(=O)c2cccnc2)c(C)c1 (stereo unspecified) | 50 µg/mL (≈ 130 µM) | 25 µg/mL (≈ 64.9 µM) | 6.5 µg/mL (≈ 16.9 µM) | 6.5 µg/mL (≈ 16.9 µM) | 100 | 4.26 | 12.5 µg/mL (≈ 32.4 µM) | 12.5 µg/mL (≈ 32.4 µM) | 67% | 7.03 | 6.26
10 | COc1ccc(OC)c(C2CC(c3ccc(O)cc3)=NN2C(=O)c2cccnc2)c1 (stereo unspecified) | 75 µg/mL (≈ 186 µM) | 12.5 µg/mL (≈ 31 µM) | 25 µg/mL (≈ 62 µM) | 12.5 µg/mL (≈ 31 µM) | 172 | 4.25 | 25 µg/mL (≈ 62 µM) | 25 µg/mL (≈ 62 µM) | 71% | 7.40 | 6.48
11 | OC(Cn1cncn1)(Cn1cncn1)c1ccc(F)cc1F [FLUCONAZOLE] | 12.5 µg/mL (≈ 40.8 µM) | 25 µg/mL (≈ 81.6 µM) |  |  |  |  |  |  |  |  | 
12 | CCN(CC)CCCC(C)Nc1ccnc2cc(Cl)ccc12 (stereo unspecified) |  |  |  |  |  |  |  |  | 87% |  | 
13 | COc1ccc(C2CC(c3ccc(O)cc3)=NN2C(=O)c2cccnc2)cc1OC (stereo unspecified) | 75 µg/mL (≈ 186 µM) | 6.5 µg/mL (≈ 16.1 µM) | 50 µg/mL (≈ 124 µM) | 25 µg/mL (≈ 62 µM) | 213 | 4.27 | 50 µg/mL (≈ 124 µM) | 50 µg/mL (≈ 124 µM) | 89% | 7.52 | 6.60
14 | CC(C)c1ccccc1C1CC(c2ccc(O)cc2)=NN1C(=O)c1cccnc1 (stereo unspecified) | 50 µg/mL (≈ 130 µM) | 25 µg/mL (≈ 64.9 µM) | 3.25 µg/mL (≈ 8.43 µM) | 12.5 µg/mL (≈ 32.4 µM) | 30.1 | 4.30 | 12.5 µg/mL (≈ 32.4 µM) | 25 µg/mL (≈ 64.9 µM) | 57% | 6.96 | 5.78
15 | O=C(c1cccnc1)N1N=C(c2ccc(O)cc2)CC1c1ccc(F)cc1 (stereo unspecified) | 12.5 µg/mL (≈ 34.6 µM) | 25 µg/mL (≈ 69.2 µM) | 6.5 µg/mL (≈ 18 µM) | 12.5 µg/mL (≈ 34.6 µM) | 18.1 | 4.28 | 3.25 µg/mL (≈ 8.99 µM) | 12.5 µg/mL (≈ 34.6 µM) | < 5% | 5.60 | 5.54
16 | CCCc1ccc(C2CC(c3ccc(O)cc3)=NN2C(=O)c2cccnc2)cc1 (stereo unspecified) | 25 µg/mL (≈ 64.9 µM) | 25 µg/mL (≈ 64.9 µM) | 12.5 µg/mL (≈ 32.4 µM) | 12.5 µg/mL (≈ 32.4 µM) | 216 | 4.38 | 50 µg/mL (≈ 130 µM) | 12.5 µg/mL (≈ 32.4 µM) | 81% | 7.66 | 6.72
17 | O=C(c1cccnc1)N1N=C(c2ccc(O)cc2)CC1c1ccc([N+](=O)[O-])cc1 (stereo unspecified) | 12.5 µg/mL (≈ 32.2 µM) | 25 µg/mL (≈ 64.4 µM) | 6.5 µg/mL (≈ 16.7 µM) | 25 µg/mL (≈ 64.4 µM) | 7.63 | 4.73 | 12.5 µg/mL (≈ 32.2 µM) | 6.5 µg/mL (≈ 16.7 µM) | < 5% | 5.81 | 5.61
